Measured values: ChEMBL document CHEMBL1150676, “Two new biologically active triterpenoidal saponins acylated with salicylic acid from Albizia adianthifolia” (J Nat Prod, 2003)
Calls of active or inactive are those of the source. The rule behind the calls is not given here.

Experiments:
[1] = system: Jurkat; assay: Cytotoxicity against human Jurkat cells at 1 uM; format: functional, cell-based
Method in brief: (§1)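 Jurkat human T-cell leukemia cells exposed to compounds at 10⁻²–10 μM. Proliferation read by ³H-thymidine incorporation and expressed as stimulation index (SI). Mean ± SE, n = 4.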

[2] = Toxicity in sheep erythrocytes assessed as induction of hemolysis; format: cell-based, Ovis aries, Erythrocyte; conditions: read-out: HD50 (the source's name)
Method in brief: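 Hemolysis measured on sheep erythrocytes, tested up to 400 μg/mL. Activity expressed as HC50 (μg/mL).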

[3] = system: Jurkat; assay: Immunomodulatory effect in human Jurkat cells assessed as cell proliferation stimulation index at 1 to 10 uM by [3H]thymidine incorporation assay
[4] = system: Jurkat; assay: Cytotoxicity against human Jurkat cells at =>10 uM; format: functional, cell-based; method in brief: as §1
[5] = system: Jurkat; assay: Immunomodulatory effect in human Jurkat cells by [3H]thymidine incorporation assay
[6] = system: Jurkat; assay: Inhibition of human Jurkat cell proliferation at 1 uM by [3H]thymidine incorporation assay
[7] = system: Jurkat; assay: Immunomodulatory effect in human Jurkat cells assessed as cell proliferation stimulation index at 0.01 uM by [3H]thymidine incorporation assay

Row | Structure (SMILES) | Activity [1] | HC50 [2] [µg/mL] | Activity [3] | Activity [4] | Activity [5] | Activity [6] | Activity [7]
1 | CC(=O)N[C@H]1[C@H](O[C@H]2CC[C@]3(C)[C@H]4CC=C5[C@@H]6CC(C)(C)[C@@H](O)C[C@]6(C(=O)O)[C@H](O)C[C@@]5(C)[C@]4(C)CC[C@H]3C2(C)C)O[C@H](CO[C@@H]2O[C@H](C)[C@H](O)[C@H](O)[C@H]2O[C@@H]2OC[C@@H](O)[C@H](O)[C@H]2O)[C@@H](O)[C@@H]1O | Not toxic | > 400 | Active | – | – | – | –
2 | C=CC(C)(CC/C=C(\CO)C(=O)O[C@H]1C[C@]2(C(=O)O)[C@H](O)C[C@]3(C)C(=CC[C@@H]4[C@@]5(C)CC[C@H](O[C@@H]6O[C@H](CO[C@@H]7O[C@H](C)[C@H](O)[C@H](O)[C@H]7O[C@@H]7OC[C@@H](O)[C@H](O)[C@H]7O)[C@@H](O)[C@H](O)[C@H]6O[C@@H]6O[C@H](CO)[C@@H](O)[C@H](O)[C@H]6O)C(C)(C)[C@@H]5CC[C@]43C)[C@@H]2CC1(C)C)O[C@@H]1O[C@@H](C)[C@H](O)[C@@H](O)[C@@H]1O (stereo not given in full) | – | > 400 | – | Toxic | – | – | –
3 | CC(=O)N[C@H]1[C@H](O[C@H]2CC[C@]3(C)[C@H]4CC=C5[C@@H]6CC(C)(C)[C@@H](OC(=O)c7ccccc7O)C[C@]6(C(=O)O[C@@H]6O[C@H](CO)[C@@H](O)[C@H](O)[C@H]6O[C@@H]6O[C@@H](C)[C@H](O[C@@H]7O[C@@H](CO)[C@H](O)[C@H]7O)[C@@H](O[C@@H]7O[C@H](CO)[C@@H](O)[C@H](O)[C@H]7O)[C@H]6O)[C@H](O)C[C@@]5(C)[C@]4(C)CC[C@H]3C2(C)C)O[C@H](CO[C@@H]2O[C@H](C)[C@H](O)[C@H](O)[C@H]2O[C@@H]2OC[C@@H](O)[C@H](O)[C@H]2O)[C@@H](O)[C@@H]1O [ADIANTHIFOLIOSIDE A] | Toxic | 17.5 | – | – | – | – | –
4 | C[C@@H]1O[C@@H](O[C@H]2[C@H](OC(=O)[C@]34C[C@H](OC(=O)c5ccccc5O)C(C)(C)C[C@H]3C3=CC[C@@H]5[C@@]6(C)CC[C@H](O[C@@H]7O[C@H](CO[C@@H]8O[C@H](C)[C@H](O)[C@H](O)[C@H]8O[C@@H]8OC[C@@H](O)[C@H](O)[C@H]8O)[C@@H](O)[C@H](O)[C@H]7O[C@@H]7O[C@H](CO)[C@@H](O)[C@H](O)[C@H]7O)C(C)(C)[C@@H]6CC[C@@]5(C)[C@]3(C)C[C@H]4O)O[C@H](CO)[C@@H](O)[C@@H]2O)[C@H](O)[C@H](O[C@@H]2O[C@H](CO)[C@@H](O)[C@H](O)[C@H]2O)[C@H]1O[C@@H]1O[C@@H](CO)[C@H](O)[C@H]1O [ADIANTHIFOLIOSIDE B] | – | – | – | – | Dose-dependent effect | Active | 1.21
